From ChEMBL document CHEMBL4665779, “Novel 2-Substituted 3-Hydroxy-1,6-dimethylpyridin-4(1H)-ones as Dual-Acting Biofilm Inhibitors of Pseudomonas aeruginosa” (J Med Chem, 2020)
Calls of active or inactive are those of the source. The rule behind the calls is not given here.

Legend:
[1] = Growth inhibition of Pseudomonas aeruginosa PAO1 at 512 uM by CLSI-based broth microdilution method
Procedure, shortened: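 Broth microdilution following CLSI standards: two-fold serial dilutions were made in Mueller-Hinton broth and inoculated with P. aeruginosa to a final OD600 of 0.05. The top final concentration is printed as […].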

Pseudomonas aeruginosa = assay: Antibiofilm activity against Pseudomonas aeruginosa PAO1 assessed as inhibition of biofilm formation after 18 hrs by crystal violet staining based assay; format: functional, organism-based; settings: PAO1, 18 h
Vero = assay: Cytotoxicity against African green monkey Vero cells assessed as reduction in cell viability at 1.25 to 100 uM after 16 hrs by MTT assay; format: cell-based; settings: chlorocebus sabaeus, dose 1.25-100 µM
Procedure, shortened: (§1)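 MTT assay on Vero or LO2 cells seeded at 5000–15000 cells/well for 16 h, then washed with PBS. Compound (0–100 μM) added in DMEM for 16 h at 37 °C, 5% CO2. MTT added for 3 h, formazan dissolved in DMSO with shaking, OD570 read. Triplicate, mean ± SD.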

[2] = system: Pseudomonas aeruginosa PAO1; assay: Induction of iron chelation in Pseudomonas aeruginosa PAO1 assessed as increase in intracellular pyochelin level at 1.25 to 20 uM in presence of 10 uM FeCl3 by fluorescence microplate reader assay; format: cell-based; settings: dose microM 1.25-20
[3] = system: Pseudomonas aeruginosa PAO1; assay: Induction of iron chelation in Pseudomonas aeruginosa PAO1 assessed as increase in iron deficiency by measuring change in total ferric ion concentration at 20 uM by inductively coupled plasma mass spectrometry (reference value: 1.91 +/- 0.8 uM)
L02 = assay: Cytotoxicity against human L02 cells assessed as reduction in cell viability at 1.25 to 100 uM after 16 hrs by MTT assay; format: cell-based; settings: l02, 16 h, dose 1.25-100 µM; procedure, shortened: as §1
[4] = system: Pseudomonas aeruginosa PAO1; assay: Induction of iron chelation in Pseudomonas aeruginosa PAO1 assessed as increase in intracellular pyoverdin level at 1.25 to 20 uM in presence of 10 uM FeCl3 by fluorescence microplate reader assay; format: cell-based; settings: dose microM 1.25-20
[5] = Metal chelating activity assessed as negative logarithm of total free ferric ion concentration in a solution at 60 uM measured after 48 hrs in presence of CP645 probe and Fe-NTA by fluorescence spectrophotometry analysis

Row | SMILES | growth inhibition (GI) [1] | IC50 (Pseudomonas aeruginosa) [µM] | also measured
1 | Cc1cc(=O)c(O)c(CNC2CCN(C)CC2)n1C | Non-Toxic | 35 | 
2 | Cc1cc(=O)c(O)c(CNC(=O)CC2CCCCC2)n1C | Non-Toxic | 46.8 | 
3 | Cc1cc(=O)c(O)c(CNS(=O)(=O)c2ccccc2)n1C | Non-Toxic | > 100 | 
4 | COc1ccc(S(=O)(=O)NCc2c(O)c(=O)cc(C)n2C)cc1 | Non-Toxic | > 100 | 
5 | Cc1cc(=O)c(O)c(CNS(=O)(=O)c2ccc(C(C)(C)C)cc2)n1C | Non-Toxic | 51.6 | 
6 | Cc1cc(=O)c(O)c(CNS(=O)(=O)c2ccc(-c3ccccc3)cc2)n1C | Non-Toxic | > 100 | 
7 | CCCC(=O)NCc1c(O)c(=O)cc(C)n1C | Non-Toxic | 45.1 | 
8 | COc1ccc(CCCC(=O)NCc2c(O)c(=O)cc(C)n2C)cc1 | Non-Toxic | > 100 | 
9 | Cc1cc(=O)c(O)c(CNC(=O)C2CCC2)n1C | Non-Toxic | 64.1 | 
10 | Cc1cc(=O)c(O)c(CNS(=O)(=O)c2cccc3c2NCCC3)n1C | Non-Toxic | 35.3 | 
11 | Cc1cc(=O)c(O)c(CNC(=O)Cc2ccc(Cl)cc2)n1C | Non-Toxic | > 100 | 
12 | Cc1cc(=O)c(O)c(CNS(=O)(=O)c2ccc(F)cc2)n1C | Non-Toxic | > 100 | 
13 | Cc1cc(=O)c(O)c(CNC(=O)c2ccncc2)n1C | Non-Toxic | > 100 | 
14 | CCCCCCCCCC(=O)CC(=O)NCc1c(O)c(=O)cc(C)n1C | Non-Toxic | > 100 | 
15 | Cc1cc(=O)c(O)c(CNC2CCCC2)n1C | Non-Toxic | 14.9 | 
16 | COc1ccc(C(=O)NCc2c(O)c(=O)cc(C)n2C)cc1 | Non-Toxic | 38.4 | 
17 | Cc1ccc(S(=O)(=O)NCc2c(O)c(=O)cc(C)n2C)cc1 | Non-Toxic | 59.3 | 
18 | COc1ccc(CC(=O)NCc2c(O)c(=O)cc(C)n2C)cc1 | Non-Toxic | 65.5 | 
19 | CCCCNCc1c(O)c(=O)cc(C)n1C | Non-Toxic | 52.5 | 
20 | CCCCCNCc1c(O)c(=O)cc(C)n1C | Non-Toxic | > 100 | 
21 | COc1cccc(NCc2c(O)c(=O)cc(C)n2C)c1 | Non-Toxic | > 100 | 

Row | SMILES | growth inhibition (GI) [1] | IC50 (Pseudomonas aeruginosa) [µM] | also measured
22 | Cc1cc(=O)c(O)c(CNC(=O)c2ccc(F)cc2)n1C | Non-Toxic | > 100 | 
23 | CCCCCC(=O)NCc1c(O)c(=O)cc(C)n1C | Non-Toxic | 57.9 | 
24 | Cc1cc(=O)c(O)c(CNC(=O)C2CC2)n1C | Non-Toxic | > 100 | 
25 | Cc1cc(=O)c(O)c(CNC(=O)c2cccc3ccccc23)n1C | Non-Toxic | 75.6 | 
26 | Cc1cc(=O)c(O)c(CNCC2CN(Cc3ccc(F)cc3)CCO2)n1C (centres undefined) | Non-Toxic | > 100 | 
27 | Cc1cc(=O)c(O)c(CNCCCN2CCN(C)CC2)n1C | Non-Toxic | 16.9 | 
28 | CCCCC(=O)NCc1c(O)c(=O)cc(C)n1C | Non-Toxic | 56.9 | 
29 | Cc1cc(=O)c(O)c(CNC(=O)C2CCCC2)n1C | Non-Toxic | 65.1 | 
30 | Cc1cc(=O)c(O)c(CNC(=O)Cc2ccc(F)cc2)n1C | Non-Toxic | 55 | 
31 | Cc1cc(=O)c(O)c(CNC(=O)c2ccnc(C(F)(F)F)c2)n1C | Non-Toxic | > 100 | 
32 | CCCCCCCC(=O)NCc1c(O)c(=O)cc(C)n1C | Non-Toxic | > 100 | 
33 | Cc1c(O)c(=O)ccn1C [DEFERIPRONE] |  | > 100 | Activity (Vero): Non-Toxic; Activity [2]: Active; Activity [3]: 1.23 µM; Activity (L02): Non-Toxic; Activity [4]: inactive; log(activity) [5]: -20.8
34 | Cc1cc(=O)c(O)c(CNC(=O)C2CCCO2)n1C (centres undefined) | Non-Toxic | 26.5 | 
35 | Cc1cc(=O)c(O)c(CNC(C)C)n1C | Non-Toxic | 24.5 | 
36 | Cc1cc(=O)c(O)c(CNC(=O)c2ccccc2)n1C | Non-Toxic | 41.7 | 
37 | COc1ccc(CCC(=O)NCc2c(O)c(=O)cc(C)n2C)cc1 | Non-Toxic | 59.1 | 
38 | Cc1cc(=O)c(O)c(CNC(=O)c2ccc(C(F)(F)F)cc2)n1C | Non-Toxic | 61.1 | 
39 | Cc1cc(=O)c(O)c(CNC(=O)C2CCCCC2)n1C | Non-Toxic | 63.4 | 
40 | Cc1cc(=O)c(O)c(CNC(=O)Cc2ccccc2)n1C | Non-Toxic | 28.1 | 
41 | COc1ccccc1C(=O)NCc1c(O)c(=O)cc(C)n1C | Non-Toxic | 69.7 | 
42 | COc1cccc(C(=O)NCc2c(O)c(=O)cc(C)n2C)c1 | Non-Toxic | > 100 | 
